pIC50: −log10 of the molar value.

A short description of data set [1]: Cytotoxicity against mouse RAW264.7 cells after 48 hrs by MTT assay. Format: cell-based.
A short description of data set [2]: Cytotoxicity against mouse RAW264.7 cells assessed as maximum non-toxic dose after 48 hrs by MTT assay. Format: cell-based. The method, boiled down:
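RAW 264.7 cells exposed 48 h to serial dilutions (top 150 µM, 100 µM for one compound) in duplicate, control 0.25% DMSO. MTT 0.5 mg/mL added for 4 h, formazan dissolved in DMSO, absorbance 550 nm. […] 3–4 independent experiments.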

Data set [3] can be described thus: Antiviral activity against MNV1 CW1 infected in mouse RAW264.7 cells assessed as inhibition of viral plaque formation after 24 hrs by neutral red staining. To be noted: for pIC50: Murine norovirus 1, CW1, RAW264.7, 24 h. The class given is functional, cell-based, Murine norovirus 1. The method, boiled down:
(§1)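 Confluent RAW 264.7 cells (plated at 5.0 × 10^5 cells/mL, 24 h, then maintenance medium with 2% FBS) infected 1 h at 37 °C with MNV-1.CW1 at 20-80 PFU/well, with compound present during infection and in first agarose overlay for 24 h. Second overlay with neutral red, further 24 h, plaques counted. Top concentration 50 µM (10 µM for some).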

The nature of data set [4]: Cytotoxicity against mouse RAW264.7 cells assessed as cell viability at 2.34 uM after 48 hrs by MTT assay. The class given is cell-based. The note with it: read-out: Activity.
A short description of data set [5]: Antiviral activity against MNV1 CW1 infected in mouse RAW264.7 cells assessed as inhibition of viral plaque formation at 10 uM after 24 hrs by neutral red staining. The class given is functional, Murine norovirus 1. The note with it: Norwalk virus, CW1, RAW264.7, 24 h. The method in brief:
as §1

Data set [6] in a line: Selectivity index, ratio of CC50 for mouse RAW264.7 cells to IC50 for MNV1 CW1 infected in mouse RAW264.7 cells. The class given is functional.
Another data set relates to rhinovirus B14. Nature of the data set: Antiviral activity against HRV-14 infected in human HeLa cells assessed as inhibition of viral plaque formation. The class given is functional, organism-based. The note with it: Rhinovirus B.
Another data set concerns rhinovirus A1B. The experiment in a line: Antiviral activity against HRV-1B infected in human HeLa cells assessed as inhibition of viral plaque formation. Format: functional, organism-based, Human rhinovirus 1B. The note with it: Rhinovirus A.
A short description of data set [7]: Antiviral activity against MNV1 CW1 infected in mouse RAW264.7 cells assessed as inhibition of viral plaque formation at 50 uM after 24 hrs by neutral red staining. The class given is functional, Murine norovirus 1. The note with it: Norwalk virus, CW1, RAW264.7, 24 h. The method, boiled down:
as §1

The nature of data set [8]: Antiviral activity against MNV1 CW1 infected in mouse RAW264.7 cells assessed as inhibition of viral plaque formation treated for 1 hr during viral infection followed by 48 hrs compound addition post infection by neutral red staining. The class given is functional, cell-based, Murine norovirus 1. The note with it: Norwalk virus, CW1, RAW264.7. The method in brief:
as §1

Data set [9] deals with RAW264.7. The experiment in a line: Cytotoxicity against mouse RAW264.7 cells at 100 uM after 48 hrs by MTT assay. The class given is cell-based. To be noted: raw264.7, 48 h.
A short description of data set [10]: (§2) Antiviral activity against MNV1 CW1 infected in mouse RAW264.7 cells assessed as inhibition of viral plaque formation treated for 48 hrs after viral infection by neutral red staining. Format: functional, cell-based, Murine norovirus 1. To be noted: Norwalk virus, CW1, RAW264.7, 48 h. The method, boiled down: (§3)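 Compound added only in the agarose overlays for 48 h after 1 h MNV-1.CW1 infection of confluent RAW 264.7 cells; neutral red second overlay at 24 h, plaques counted after further 24 h. IC50 relative to DMSO-treated infected control; run alongside standard conditions.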

For data set [11], the system named is RAW264.7. Described as §2. Format: functional, cell-based. The note with it: Murine norovirus 1. The method in brief: as §3
Data set [12] is described as follows: (§4) Antiviral activity against MNV1 CW1 infected in mouse RAW264.7 cells assessed as inhibition of viral plaque formation treated for 1 hr during viral infection by neutral red staining. The note with it: Norwalk virus, CW1, RAW264.7, 1 h. Format: functional, cell-based, Murine norovirus 1. The method, boiled down:
(§5)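 Time-of-addition variant: RAW 264.7 cells exposed to serial compound concentrations only during the 1 h MNV-1.CW1 infection at 37 °C, then compound-free agarose overlays (neutral red second overlay, 24 h + 24 h) and plaque count. IC50 vs DMSO control; three independent experiments in duplicate.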

The test system of data set [13] is RAW264.7. Described as §4. Format: functional, cell-based. To be noted: Murine norovirus 1. The method in brief: as §5

As to `O=c1ccoc2ccccc12` [CHROMONE], the CC50 at 48 h in data set [1] is above 150 µM. In addition, the MNTC at 48 h in [2] (read-out: MNTD70) was above 150 µM. Further, the MNTC at 48 h in data set [2] (read-out: MNTD90) worked out at 37.5 µM. For the same molecule, in [3], the “inhibition (INH)” value is 29.9% and the pIC50 was below 4.30.
As to `COc1ccc(/C=C/c2cc(=O)c3ccccc3o2)cc1`, the MNTC at 48 h in data set [2] (read-out: MNTD70) is above 100 µM; in data set [2] (read-out: MNTD90), 50 µM.
The molecule `C/C(=C\c1ccccc1)c1oc2ccccc2c(=O)c1O` yielded a CC50 at 48 h in [1] of 46.7 µM. For the same molecule, the MNTC at 48 h in [2] (read-out: MNTD70) is 18.8 µM; in [2] (read-out: MNTD90), below 2.34 µM. The viability at 48 h, 2.34 µM in [4] was 81%. Further, in data set [3], the pIC50 was below 5.00. In addition, the inhibition at 10 µM in data set [5] was determined as 40.8%.
With `O=c1cc(/C=C/c2ccc(Cl)cc2)oc2ccccc12`, the MNTC at 48 h in data set [2] (read-out: MNTD70) was above 150 µM; in data set [2] (read-out: MNTD90), 75 µM.
With `COc1c(/C=C/c2ccccc2)oc2ccccc2c1=O`, the “Ratio CC50/IC50” value in [6] is reported as above 4. Also, the values for the pIC50 (with rhinovirus B14; with rhinovirus A1B; in [3]) were 5.80, 5.96 and 4.42, respectively. In addition, the CC50 at 48 h in data set [1] was above 150 µM. The MNTC at 48 h in [2] (read-out: MNTD70) amounted to 75 µM; in data set [2] (read-out: MNTD90), 37.5 µM.
As to `O=c1c(O)c(/C=C/c2ccccc2)oc2ccccc12`, the results for the pIC50 (in the data set with rhinovirus B14; with rhinovirus A1B; in data set [3]) were 5.01, 5.29 and below 5.00, respectively. It took 52.1 µM to reach half-maximal cytotoxicity in [1] (CC50 at 48 h). Moreover, the MNTC at 48 h in [2] (read-out: MNTD70) amounted to 18.8 µM; in [2] (read-out: MNTD90) it was 2.34 µM. Besides, in data set [5], the inhibition at 10 µM was 6.8%.
Turning to `C/C(=C\c1ccccc1)c1cc(=O)c2ccccc2o1`, in data set [6], the “Ratio CC50/IC50” value was above 8.3. Besides, in data set [1], the CC50 at 48 h was above 150 µM. Besides, the MNTC at 48 h in [2] (read-out: MNTD70) and in data set [2] (read-out: MNTD90) was above 150 µM in each case. The pIC50 in [3] is 4.74.
In [1], `O=c1cc(/C=C/c2ccccc2)oc2cccc(OCc3ccccc3)c12` came in with a CC50 at 48 h above 150 µM. The figures for the MNTC at 48 h in data set [2] (read-out: MNTD70) and in data set [2] (read-out: MNTD90) were above 150 µM and 75 µM, respectively. Besides, in data set [3], the pIC50 is below 4.30. Moreover, the inhibition at 50 µM in data set [7] is 39.4%.
For the molecule `O=c1cc(/C=C/c2ccccc2)oc2ccccc12`, in [6], the “Ratio CC50/IC50” value was above 8.5. Also, the values for the pIC50 (in the data set with rhinovirus B14; with rhinovirus A1B; in [3]) were below 4.60, 5.21 and 4.75, respectively. The molecule also returned a CC50 at 48 h in data set [1] above 150 µM. In addition, the figures for the MNTC at 48 h in data set [2] (read-out: MNTD70) and in data set [2] (read-out: MNTD90) were above 150 µM and 75 µM, respectively.
With `O=c1cc(/C=C/c2ccccc2)oc2cccc(O)c12`, the “Ratio CC50/IC50” value in data set [6] is listed as above 21.6. The pIC50 in [8] is 5.16; in [10], 5.09; in data set [12] it was 4.41; in [3] it was 5.15. In addition, the Activity entry in the data set on RAW264.7 [9] is “Non-toxic”. For the same molecule, the inhibition entry in the data set on RAW264.7 [11] and in the data set with RAW264.7 [13] was “Dose-dependent effect” each time. Moreover, the CC50 at 48 h in [1] is above 150 µM. Moreover, the MNTC at 48 h in data set [2] (read-out: MNTD70) was above 150 µM; in data set [2] (read-out: MNTD90), 4.69 µM.
For `O=c1cc(/C=C/c2ccc(O)cc2)oc2ccccc12`, the pIC50 with rhinovirus B14 is 5.19; in the data set with rhinovirus A1B, 5.03; in data set [3] it was below 4.30. In addition, the CC50 at 48 h in data set [1] is above 150 µM. The figures for the MNTC at 48 h in data set [2] (read-out: MNTD70) and in [2] (read-out: MNTD90) were above 150 µM and below 2.34 µM, respectively. The viability at 48 h, 2.34 µM in [4] worked out at 86%. Moreover, in data set [7], the inhibition at 50 µM was 21.1%.
With `Cc1ccc(/C=C/c2cc(=O)c3ccccc3o2)cc1`, the “Ratio CC50/IC50” value in [6] is given as above 6.3. Besides, the pIC50 in the data set on rhinovirus B14 was below 5.20; in the data set on rhinovirus A1B, below 5.20; in data set [3] it was 4.63. In [1], this molecule gave a CC50 at 48 h above 150 µM. Further, the MNTC at 48 h in data set [2] (read-out: MNTD70) and in data set [2] (read-out: MNTD90) was above 150 µM throughout.
